What was measured:
Globisporangium ultimum [1] = assay: Antifungal activity against logarithmic phase of Pythium ultimum ATCC 58812 assessed as growth inhibition at 100 ug/ml measured at 5 days post-drug treatment; assay type: functional; details: ATCC 58812, 120 h, read-out: GI
In short: (§1)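 Log-phase mycelium (from 10 mm stationary-phase disks grown on cellophane over PDA, pH 5.6, 26 ± 1 °C) moved to PDA with compound added from DMSO stock at 45 °C. Final concentrations were 10, 50 or 100 µg mL^-1, with 0.1% DMSO in test and control media. Colony diameter was read daily for 5 days, in triplicate, as % of untreated control.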

Botrytis cinerea [2] = assay: Antifungal activity against logarithmic phase of Botryotinia fuckeliana ATCC 48339 assessed as growth inhibition at 100 ug/ml measured at 5 days post-drug treatment; assay type: functional; details: ATCC 48339, 120 h, read-out: GI; in short: as §1
Pyricularia grisea [3] = assay: microbe, parasite or virus in culture; assay type: functional; details: ATCC 64413, 120 h, read-out: GI
Pyricularia grisea [4] = assay: microbe, parasite or virus in culture; assay type: functional; details: ATCC 64413, 120 h, read-out: GI; remark: listed apart in the source
Botrytis cinerea [5] = assay: Antifungal activity against logarithmic phase of Botryotinia fuckeliana ATCC 48339 assessed as growth inhibition at 10 ug/ml measured at 5 days post-drug treatment; assay type: functional; details: ATCC 48339, 120 h, read-out: GI; in short: as §1
Botrytis cinerea [6] = assay: Antifungal activity against logarithmic phase of Botryotinia fuckeliana ATCC 48339 assessed as growth inhibition at 50 ug/ml measured at 5 days post-drug treatment; assay type: functional; details: ATCC 48339, 120 h, read-out: GI; in short: as §1
Globisporangium ultimum [7] = assay: Antifungal activity against logarithmic phase of Pythium ultimum ATCC 58812 assessed as growth inhibition at 50 ug/ml measured at 5 days post-drug treatment; assay type: functional; details: ATCC 58812, 120 h, read-out: GI; in short: as §1
Globisporangium ultimum [8] = assay: Antifungal activity against logarithmic phase of Pythium ultimum ATCC 58812 assessed as growth inhibition at 10 ug/ml measured at 5 days post-drug treatment; assay type: functional; details: ATCC 58812, 120 h, read-out: GI; in short: as §1
Globisporangium ultimum [9] = assay: Antifungal activity against logarithmic phase of Pythium ultimum Trow ATCC 58812 assessed as growth inhibition measured at 5 days post-drug treatment; assay type: functional, organism-based; details: ATCC 58812, 120 h
In short: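 Log-phase mycelium grown on cellophane over PDA (pH 5.6, 26 ± 1 °C) moved to PDA containing compound at 10, 50 and 100 µg mL^-1 final, with 0.1% DMSO in test and control media. Colony diameter was measured daily for 5 days, in triplicate, relative to untreated controls. IC50 came from curves of activity (%) versus log inhibitor concentration.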

Pyricularia grisea [10] = assay: microbe, parasite or virus in culture; assay type: functional; details: ATCC 64413, 120 h, read-out: GI; remark: listed apart in the source
Pyricularia grisea [11] = assay: microbe, parasite or virus in culture; assay type: functional, organism-based; details: ATCC 64413, 120 h

Row | SMILES | inhibition of growth at 100 µg/mL (Globisporangium ultimum [1]) | inhibition of growth at 100 µg/mL (Botrytis cinerea [2]) | inhibition of growth at 100 µg/mL (Pyricularia grisea [3]) | inhibition of growth at 50 µg/mL (Pyricularia grisea [4]) | inhibition of growth at 10 µg/mL (Botrytis cinerea [5]) | inhibition of growth at 50 µg/mL (Botrytis cinerea [6]) | inhibition of growth at 50 µg/mL (Globisporangium ultimum [7]) | inhibition of growth at 10 µg/mL (Globisporangium ultimum [8]) | IC50 (Globisporangium ultimum [9]) | inhibition of growth at 10 µg/mL (Pyricularia grisea [10]) | IC50 (Pyricularia grisea [11])
1 | CCCCNC(=S)Nc1[nH]ncc1C(=O)OCC | 10.4% | 32.4% | 10% | 8.6% | 4.7% | 15.1% | – | – | – | – | –
2 | O=c1c2cn[nH]c2[nH]c(=S)n1Cc1ccccc1 | 78% | 31.9% | 44.4% | 23.4% | 13.5% | 23.4% | 64.6% | 44.1% | 66 µM | 0.5% | –
3 | Cc1c(C(=O)O)c(C(=O)NC(C)(C)C)nn1-c1c(Cl)cc(C(F)(F)F)cc1Cl | 54.7% | 27.5% | 24.4% | 20.6% | 17.3% | 22.6% | 37.9% | 1.9% | – | – | –
4 | CCOC(=O)c1cn[nH]c1NC(=S)NC1CCCCC1 | 63.9% | – | 36% | 26.7% | – | – | 59% | 44.4% | – | 29.8% | –
5 | Cc1[nH]nc(C(=O)NC2CC2)c1C(=O)O | 39.9% | 19.2% | 9% | 5.9% | – | 10.6% | 32.9% | 3.2% | – | 3.6% | –
6 | Cc1cccc2sc3nncn3c12 [TRICYCLAZOLE] | – | – | 62% | 24% | – | – | – | – | – | 0% | 474 µM
7 | Cc1c(C(=O)O)c(C(=O)NC2CC2)nn1C | 11.4% | 19.8% | 8.6% | 4.3% | 3% | 9.9% | 6.6% | – | – | – | –
8 | Cc1c(C(=O)O)c(C(=O)NC(C)(C)C)nn1C | 41.3% | 61.9% | 5.8% | 4.1% | – | 9.6% | 12.5% | – | – | 0.9% | –
9 | O=c1c2cn[nH]c2[nH]c(=S)n1-c1ccc(Cl)cc1 | 37.8% | 31.7% | – | – | – | – | 12.2% | 1.7% | – | – | –
10 | CCOC(=O)c1cn[nH]c1NC(=S)Nc1ccc([N+](=O)[O-])cc1 | 63.4% | 37.9% | 17.7% | 15.6% | 13.2% | 33% | 36% | 27.2% | – | 13% | –
11 | O=c1c2cn[nH]c2[nH]c(=S)n1-c1cccc(C(F)(F)F)c1 | 57.8% | 7.2% | 4.1% | 1.4% | 0.5% | 1% | 34.5% | 17.2% | – | – | –
12 | CCOC(=O)c1cn[nH]c1NC(=S)Nc1ccc(Br)cc1 | 3.1% | 16.3% | 27.2% | 27.1% | – | – | 2% | – | – | 16.1% | –
13 | COC(=O)c1c(C(=O)NC2CC2)nn(C)c1C | 7.7% | 3.2% | 3.4% | – | – | 4% | 4.3% | 4.8% | – | – | –
14 | O=c1c2cn[nH]c2[nH]c(=S)n1-c1ccc([N+](=O)[O-])cc1 | 13.7% | 2.1% | – | – | – | – | 8.7% | 4.6% | – | – | –
15 | O=c1c2cn[nH]c2[nH]c(=S)n1-c1cccc(Cl)c1 | 10.8% | 27.3% | 5% | 1% | – | 8.5% | 4.1% | 2.2% | – | – | –
16 | Cc1onc(C(=O)NC2CC2)c1C(=O)O | 53.5% | – | 8.97% | 2.3% | 3.8% | – | 46.6% | 46% | – | – | –
17 | Cc1onc(C(=O)NC(C)(C)C)c1C(=O)O | 40.2% | 18.2% | – | – | 4.3% | 13.3% | 15.8% | 9.7% | – | – | –
18 | CCOC(=O)c1cn[nH]c1NC(=S)NCc1ccccc1 | 38.3% | 32% | 41.4% | 35.6% | 0% | 26% | 34.6% | 3.7% | – | 15.8% | –
19 | COC(=O)N(OC)c1ccccc1COc1ccn(-c2ccc(Cl)cc2)n1 [PYRACLOSTROBIN] | 100% | – | – | – | – | – | 100% | 100% | < 10 µM | – | –
20 | CCn1c(=S)[nH]c2[nH]ncc2c1=O | – | – | 4.1% | 3.6% | – | – | – | – | – | – | –
21 | CCOC(=O)c1cn[nH]c1NC(=S)Nc1cccc(C(F)(F)F)c1 | 28% | 23.2% | 51% | 46.3% | – | – | 24.2% | 23% | – | 29.4% | 224 µM
22 | CCNC(=S)Nc1[nH]ncc1C(=O)OCC | 20% | – | 28.9% | 18.1% | – | – | – | – | – | 13.8% | –
23 | O=c1c2cn[nH]c2[nH]c(=S)n1-c1ccc(Br)cc1 | 61.8% | – | 20% | 18% | – | – | 22.5% | – | – | – | –
24 | COC(=O)c1c(C(=O)O)nn(C)c1C | – | 3.3% | 8.4% | – | – | – | – | – | – | – | –
25 | CCOC(=O)c1c[nH]nc1N=C(S)Nc1ccc(Cl)cc1 | 61.5% | 46.2% | 36.7% | 33.6% | – | 21% | 52.9% | 38% | – | 21.4% | –
26 | Cc1c(C(=O)O)c(C(=O)NC(C)(C)C)nn1-c1ccccc1 | 83.4% | 60.5% | 13.9% | 3.8% | 39.5% | 43.1% | 82.3% | 12.1% | 79 µM | 0.6% | –

— ChEMBL document CHEMBL3045616, “Synthetic pyrazole derivatives as growth inhibitors of some phytopathogenic fungi” (J Agric Food Chem, 2007)
